Data from ChEMBL document CHEMBL1122665, “Synthesis of thyrotropin-releasing hormone analogues. 1. Complete dissociation of central nervous system effects from thyrotropin-releasing activity” (1984).
Non-standard residues stand in square brackets, D forms with d. Residues, ends and D or L forms follow the SMILES beside them. *: point of attachment. Cha = N[C@@H](CC1CCCCC1)C(=O)O; pGlu = O=C1CC[C@@H](C(=O)O)N1; Nle = CCCC[C@H](N)C(=O)O; Nva = CCC[C@H](N)C(=O)O; Abu = CC[C@H](N)C(=O)O; tBu = CC(C)(C)*

How the values were obtained:
Rattus norvegicus [1] = experiment: Inhibition of haloperidol catalepsy by less than 50% in a dose of 80 mg/kg, iv in adult male Wistar rats; type: functional
[2] = Evaluated for hormonal (TSH) releasing activity in adult male albino rats after single intraperitoneal injection using radioimmunoassay; type: functional
Summary of the method: (§1)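 Two-point assay in adult male albino rats: single ip injection at 1 and 10 μg. Blood drawn 15 min post-injection. Serum TSH measured by radioimmunoassay (NIAMDD rat TSH-RIA system). Relative potency expressed in percent, with synthetic TRH reference set at 100%.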

Rattus norvegicus [3] = experiment: Anticataleptic effect at effective dose after intravenous administration in adult male Wistar rats; type: functional
Summary of the method: (§2)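 Haloperidol catalepsy induced in adult male Wistar rats by 4 mg/kg ip. Analogues given iv at 5 to 80 mg/kg, 2 h after haloperidol. Read-out is inhibition of catalepsy, taken as a measure of dopaminergic stimulation. Synthetic TRH served as reference standard.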

Rattus norvegicus [4] = experiment: Anticataleptic effect at effective dose after intravenous administration in adult male Wistar rats.; type: functional; summary of the method: as §2
Rattus norvegicus [5] = experiment: Evaluated for hormonal (TSH) releasing activity in adult male albino rats after single intraperitoneal injection using radioimmunoassay; np- significant activity but not parallel TSH response to the lower and upper doses used; type: functional, organism-based; summary of the method: as §1
Rattus norvegicus [6] = experiment: Evaluated for hormonal (TSH) releasing activity in adult male albino rats after single intraperitoneal injection using radioimmunoassay; np-significant activity but not parallel TSH response to the lower and upper doses used; type: functional, organism-based; summary of the method: as §1
Rattus norvegicus [7] = experiment: Evaluated for hormonal (TSH) releasing activity in adult male albino rats after single intraperitoneal injection using radioimmunoassay; np -significant but not parallel TSH response to the lower and upper doses used; type: functional, organism-based; summary of the method: as §1
[8] = Rattus norvegicus, iv, read-out: ED50

## CCCCCCCCCCNC(=O)[C@H]1CCCN1C(=O)[C@@H](CC(C)C)NC(=O)[C@H]1CCC(=O)N1
Rattus norvegicus [1]
  inhibition in vivo at 80 mg/kg: 10%
[2]
  Activity: 0%

## CC(C)[C@H](NC(=O)[C@@H]1CCC(=O)N1)C(=O)N1CCC[C@H]1C(N)=O ([pGlu]-Val-Pro-NH2)
Rattus norvegicus [3]; [8]
  ED50: > 80 mg/kg
[2]
  Activity: 3.1%

## CC(C)C[C@H](NC(=O)[C@@H]1CCC(=O)N1)C(=O)N1CCC[C@@H]1C(N)=O
Rattus norvegicus [3]; [8]
  ED50: > 80 mg/kg
[2]
  Activity: 0%

## C[C@@H](O)[C@H](NC(=O)[C@@H]1CCC(=O)N1)C(=O)N1CCC[C@H]1C(N)=O ([pGlu]-Thr-Pro-NH2)
Rattus norvegicus [3]; [8]
  ED50: 80 mg/kg
[2]
  Activity: 25.7%

## CCC[C@H](NC(=O)[C@@H]1CCC(=O)N1)C(=O)N1CCC[C@H]1C(N)=O ([pGlu]-[Nva]-Pro-NH2)
Rattus norvegicus [3]; [8]
  ED50: 11.4 mg/kg
[2]
  Activity: 0%

## CCCC[C@H](NC(=O)[C@@H]1CCC(=O)N1)C(=O)N1CCC[C@H]1C(N)=O ([pGlu]-[Nle]-Pro-NH2)
Rattus norvegicus [3]; [8]
  ED50: 16.8 mg/kg
[2]
  Activity: 3.8%

## C[C@H](NC(=O)[C@@H]1CCC(=O)N1)C(=O)N1CCC[C@H]1C(N)=O ([pGlu]-Ala-Pro-NH2)
Rattus norvegicus [1]
  inhibition in vivo at 80 mg/kg: 0%
[2]
  Activity: 0%

## CC[C@H](NC(=O)[C@@H]1CCC(=O)N1)C(=O)N1CCC[C@H]1C(N)=O ([pGlu]-[Abu]-Pro-NH2)
Rattus norvegicus [3]; [8]
  ED50: ≥ 80 mg/kg
[2]
  Activity: 0%

## COC(=O)[C@H]1CCCN1C(=O)[C@@H](CC(C)C)NC(=O)[C@H]1CCC(=O)N1
Rattus norvegicus [1]
  inhibition in vivo at 80 mg/kg: 0%
[2]
  Activity: 0%

## CC(C)(C)OC[C@H](NC(=O)[C@@H]1CCC(=O)N1)C(=O)N1CCC[C@H]1C(N)=O ([pGlu]-Ser(tBu)-Pro-NH2)
Rattus norvegicus [1]
  inhibition in vivo at 80 mg/kg: 0%
[2]
  Activity: 0.2%

## NC(=O)[C@@H]1CCCN1C(=O)CNC(=O)[C@@H]1CCC(=O)N1 ([pGlu]-Gly-Pro-NH2)
Rattus norvegicus [1]
  inhibition in vivo at 80 mg/kg: 10%
[2]
  Activity: 0%

## CC(C)C[C@@H](NC(=O)[C@H]1CCC(=O)N1)C(=O)N1CCC[C@@H]1C(=O)O
Rattus norvegicus [1]
  inhibition in vivo at 80 mg/kg: 0%
[2]
  Activity: 0.1%

## CC(C)C[C@H](NC(=O)[C@@H]1CCC(=O)N1)C(=O)N1CCC[C@H]1C(N)=O [listing 1 of 2 here]
Rattus norvegicus [3]
  ED50: 40 mg/kg
[2]
  Activity: 2.7%

## NC(=O)[C@@H]1CCCN1C(=O)[C@@H]1CCCN1C(=O)[C@@H]1CCC(=O)N1
Rattus norvegicus [3]; [8]
  ED50: 80 mg/kg

## NC(=O)[C@@H]1CCCN1C(=O)[C@H](CC1CCCCC1)NC(=O)[C@@H]1CCC(=O)N1 ([pGlu]-[Cha]-Pro-NH2)
Rattus norvegicus [1]
  inhibition in vivo at 80 mg/kg: 20%
[2]
  Activity: 45.6%

## CCNC(=O)[C@H]1CCCN1C(=O)[C@@H](CC(C)C)NC(=O)[C@H]1CCC(=O)N1
Rattus norvegicus [3]; [8]
  ED50: 56.6 mg/kg
[2]
  Activity: 0%

## CC(C)C[C@@H](NC(=O)[C@@H]1CCC(=O)N1)C(=O)N1CCC[C@H]1C(N)=O
Rattus norvegicus [3]; [8]
  ED50: > 80 mg/kg
[2]
  Activity: 0%

## NC(=O)[C@@H]1CCCN1C(=O)[C@H](Cc1c[nH]cn1)NC(=O)[C@@H]1CCC(=O)N1 [PROTIRELIN]
Rattus norvegicus [4]
  ED50: 113 mg/kg
Rattus norvegicus [1]
  inhibition in vivo at 80 mg/kg: 40%
[2]
  Activity: 100%

## CC[C@H](C)[C@H](NC(=O)[C@@H]1CCC(=O)N1)C(=O)N1CCC[C@H]1C(N)=O ([pGlu]-Ile-Pro-NH2)
Rattus norvegicus [1]
  inhibition in vivo at 80 mg/kg: 10%
[2]
  Activity: 0.2%

## NC(=O)[C@@H]1CCCN1C(=O)[C@H](Cc1ccccc1)NC(=O)[C@@H]1CCC(=O)N1 ([pGlu]-Phe-Pro-NH2)
Rattus norvegicus [1]
  inhibition in vivo at 80 mg/kg: 40%

## NC(=O)[C@@H]1CCCN1C(=O)[C@@H]1CCCN1C(=O)[C@H]1CCC(=O)N1
Rattus norvegicus [5]
  Activity: Significant but not parallel

## CC(C)C[C@@H](NC(=O)[C@H]1CCC(=O)N1)C(=O)N1CCCC1
Rattus norvegicus [6]
  Activity: Significant but not parallel
Rattus norvegicus [1]
  inhibition in vivo at 80 mg/kg: 20%

## CC(C)C[C@@H](NC(=O)[C@H]1CCC(=O)N1)C(=O)N1CCC[C@@H]1C(=O)NCCN(C)C
Rattus norvegicus [1]
  inhibition in vivo at 80 mg/kg: 10%
[2]
  Activity: 0%

## CC(C)C[C@H](NC(=O)[C@@H]1CCC(=O)N1)C(=O)N1CCC[C@H]1C(N)=O [listing 2 of 2 here]
Rattus norvegicus [3]; [8]
  ED50: 70 mg/kg
[2]
  Activity: 0%

## CSCC[C@H](NC(=O)[C@@H]1CCC(=O)N1)C(=O)N1CCC[C@H]1C(N)=O ([pGlu]-Met-Pro-NH2)
Rattus norvegicus [1]
  inhibition in vivo at 80 mg/kg: 40%
[2]
  Activity: 1%

## CCCCCCCC[C@H](NC(=O)[C@@H]1CCC(=O)N1)C(=O)N1CCC[C@H]1C(N)=O
Rattus norvegicus [7]
  Activity: Significant but not parallel
Rattus norvegicus [1]
  inhibition in vivo at 80 mg/kg: 0%
